Active and inactive are the calls of the source.
What was measured:
[1] = target: Y-box-binding protein 1 (Homo sapiens) (UniProt P67809); experiment: Binding affinity to YBX1 in human NCI-H23 cells at 1 uM by mass spectrometry based pull down assay; format: cell-based
[2] = target: Acyl-coenzyme A thioesterase 13 (Homo sapiens) (UniProt Q9NPJ3); experiment: Binding affinity to ACOT13 in human NCI-H23 cells at 1 uM by mass spectrometry based pull down assay; format: cell-based
Procedure, shortened: (§1)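 NCI-H23 or NCI-H358 cells were grown and lysed. Lysates were incubated overnight at 4 °C with 1 μM biotinylated covalent probe or DMSO, then pulled down on streptavidin beads. Proteins were run on polyacrylamide gels and stained with Coomassie. Bands were excised, digested and identified by mass spectrometry.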

[3] = target: Neuroblast differentiation-associated protein AHNAK (Homo sapiens) (UniProt Q09666); experiment: Binding affinity to AHNAK in human NCI-H23 cells at 1 uM by mass spectrometry based pull down assay; format: cell-based; procedure, shortened: as §1
[4] = target: T1, 80S Ribosome (Homo sapiens) (UniProt P08865+P42677+P62753+P15880+P23396+P61247+P62701+P22090+P46782+P62081+P62241+P46781+P46783+P62280+P25398+P62277+P62263+P62841+P62244+P62249+P08708+P62269+P39019+P60866+P63220+P62266+P62847+P62851+P62854+P62979+P62857+P62273+P62861+P39023+P36578+P46777+Q02878+P18124+P62424+P62917+P32969+P27635+P62906+P62913+P30050+P26373+P40429+P50914+P61313+P18621+Q07020+Q02543+P84098+P46778+P35268+P62829+P62750+P83731+P61254+P61353+P46776+P46779+P47914+P62888+P62899+P62910+P49207+P42766+P18077+Q9Y3U8+P83881+P61927+P61513+P63173+P62891+P62945+P05388+P05386); experiment: Binding affinity to RPL27 in human NCI-H23 cells at 1 uM by mass spectrometry based pull down assay; format: cell-based
[5] = target: Tubulin alpha-4A chain (Homo sapiens) (UniProt P68366); experiment: Binding affinity to TUBA4A in human NCI-H23 cells at 1 uM by mass spectrometry based pull down assay; format: cell-based
Tubulin alpha-4A chain (Homo sapiens), sequence (P68366 whole entry, looked up): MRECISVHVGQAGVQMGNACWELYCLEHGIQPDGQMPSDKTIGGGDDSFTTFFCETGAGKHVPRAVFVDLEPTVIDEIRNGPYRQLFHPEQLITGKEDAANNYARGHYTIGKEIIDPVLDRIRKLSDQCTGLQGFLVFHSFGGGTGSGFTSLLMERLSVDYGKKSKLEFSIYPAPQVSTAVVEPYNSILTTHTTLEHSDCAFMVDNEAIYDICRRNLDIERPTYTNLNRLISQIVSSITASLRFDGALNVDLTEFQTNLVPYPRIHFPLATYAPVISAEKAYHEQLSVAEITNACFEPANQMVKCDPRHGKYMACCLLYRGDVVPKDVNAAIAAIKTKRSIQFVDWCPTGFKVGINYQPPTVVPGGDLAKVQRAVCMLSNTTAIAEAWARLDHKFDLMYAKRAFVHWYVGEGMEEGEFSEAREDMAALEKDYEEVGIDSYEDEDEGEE

[6] = target: T1, 80S Ribosome (Homo sapiens); experiment: Binding affinity to RPLP1 in human NCI-H23 cells at 1 uM by mass spectrometry based pull down assay; format: cell-based
[7] = target: Large ribosomal subunit protein bL19m (Homo sapiens) (UniProt P49406); experiment: Binding affinity to MRPL19 in human NCI-H23 cells at 1 uM by mass spectrometry based pull down assay; format: cell-based
[8] = target: U5 small nuclear ribonucleoprotein 200 kDa helicase (Homo sapiens) (UniProt O75643); experiment: Binding affinity to SNRNP200 in human NCI-H23 cells at 1 uM by mass spectrometry based pull down assay; format: cell-based
[9] = target: Ubiquitin carboxyl-terminal hydrolase 5 (Homo sapiens) (UniProt P45974); experiment: Binding affinity to USP5 in human NCI-H23 cells at 1 uM by mass spectrometry based pull down assay; format: cell-based
Ubiquitin carboxyl-terminal hydrolase 5 (Homo sapiens), sequence (P45974 whole entry): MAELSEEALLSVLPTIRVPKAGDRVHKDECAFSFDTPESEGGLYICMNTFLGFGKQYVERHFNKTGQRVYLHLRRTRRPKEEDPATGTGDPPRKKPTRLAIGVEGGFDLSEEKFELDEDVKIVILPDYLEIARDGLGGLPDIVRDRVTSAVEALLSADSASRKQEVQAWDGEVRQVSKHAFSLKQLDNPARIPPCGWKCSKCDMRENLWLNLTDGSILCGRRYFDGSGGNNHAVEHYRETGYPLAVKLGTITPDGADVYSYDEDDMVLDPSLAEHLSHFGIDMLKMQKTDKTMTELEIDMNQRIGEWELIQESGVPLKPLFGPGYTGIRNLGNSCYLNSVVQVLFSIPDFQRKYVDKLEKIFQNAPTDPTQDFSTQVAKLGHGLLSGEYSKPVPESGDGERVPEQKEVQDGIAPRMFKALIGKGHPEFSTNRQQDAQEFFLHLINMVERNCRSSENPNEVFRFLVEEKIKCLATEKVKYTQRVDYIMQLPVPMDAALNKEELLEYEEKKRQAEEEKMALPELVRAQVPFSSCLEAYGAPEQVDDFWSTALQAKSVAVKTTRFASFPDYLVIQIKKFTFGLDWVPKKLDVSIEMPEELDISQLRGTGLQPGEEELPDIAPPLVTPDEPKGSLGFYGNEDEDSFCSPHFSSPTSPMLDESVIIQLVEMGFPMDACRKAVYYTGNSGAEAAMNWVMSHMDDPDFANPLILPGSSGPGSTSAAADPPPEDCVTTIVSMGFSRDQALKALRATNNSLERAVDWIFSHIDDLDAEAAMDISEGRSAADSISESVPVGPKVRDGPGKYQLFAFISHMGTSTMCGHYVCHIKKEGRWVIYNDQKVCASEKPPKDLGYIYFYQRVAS

[10] = target: Myeloid leukemia factor 2 (Homo sapiens) (UniProt Q15773); experiment: Binding affinity to MLF2 in human NCI-H23 cells at 1 uM by mass spectrometry based pull down assay; format: cell-based
[11] = target: Aldehyde dehydrogenase X, mitochondrial (Homo sapiens) (UniProt P30837); experiment: Binding affinity to ALDH1B1 in human NCI-H23 cells at 1 uM by mass spectrometry based pull down assay; format: cell-based; procedure, shortened: as §1
Aldehyde dehydrogenase X, mitochondrial (Homo sapiens), sequence (P30837 whole entry): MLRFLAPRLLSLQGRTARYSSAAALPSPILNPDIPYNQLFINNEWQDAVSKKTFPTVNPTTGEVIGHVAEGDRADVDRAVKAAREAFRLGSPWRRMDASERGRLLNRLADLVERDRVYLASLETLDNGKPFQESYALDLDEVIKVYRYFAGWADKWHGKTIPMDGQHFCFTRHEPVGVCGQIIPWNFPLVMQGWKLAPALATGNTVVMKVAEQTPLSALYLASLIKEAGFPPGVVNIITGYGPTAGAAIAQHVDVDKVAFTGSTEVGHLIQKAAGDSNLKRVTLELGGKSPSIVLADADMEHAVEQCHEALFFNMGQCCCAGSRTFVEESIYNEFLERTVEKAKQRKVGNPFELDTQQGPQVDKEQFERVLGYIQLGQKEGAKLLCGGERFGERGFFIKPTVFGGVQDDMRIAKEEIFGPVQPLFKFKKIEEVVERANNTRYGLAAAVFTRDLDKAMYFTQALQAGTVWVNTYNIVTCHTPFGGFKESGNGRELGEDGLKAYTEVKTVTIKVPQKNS

[12] = target: T2, Dual specificity mitogen-activated protein kinase kinase 7 (Homo sapiens) (UniProt O14733); experiment: Binding affinity to MAP2K7 in human NCI-H23 cells at 1 uM by mass spectrometry based pull down assay; format: cell-based
T2 sequence (whole entry): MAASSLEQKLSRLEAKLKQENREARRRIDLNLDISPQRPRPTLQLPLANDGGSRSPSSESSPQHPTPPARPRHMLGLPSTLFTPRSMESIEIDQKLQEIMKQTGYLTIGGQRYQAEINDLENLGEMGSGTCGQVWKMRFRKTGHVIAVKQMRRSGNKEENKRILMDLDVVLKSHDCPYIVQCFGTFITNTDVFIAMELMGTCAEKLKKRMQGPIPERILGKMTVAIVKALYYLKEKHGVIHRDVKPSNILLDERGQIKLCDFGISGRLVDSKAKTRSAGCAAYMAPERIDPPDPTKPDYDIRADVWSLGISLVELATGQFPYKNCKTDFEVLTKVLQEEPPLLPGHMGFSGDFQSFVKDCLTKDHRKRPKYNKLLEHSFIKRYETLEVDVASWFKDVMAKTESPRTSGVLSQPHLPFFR

[13] = target: Cyclin-dependent kinase 4 (Homo sapiens) (UniProt P11802); experiment: Binding affinity to CDK4 in human NCI-H23 cells at 1 uM by mass spectrometry based pull down assay; format: cell-based
[14] = target: Membrane-associated progesterone receptor component 1 (Homo sapiens) (UniProt O00264); experiment: Binding affinity to PGRMC1 in human NCI-H358 cells at 1 uM by mass spectrometry based pull down assay; format: cell-based
Membrane-associated progesterone receptor component 1 (Homo sapiens), sequence (O00264 whole entry): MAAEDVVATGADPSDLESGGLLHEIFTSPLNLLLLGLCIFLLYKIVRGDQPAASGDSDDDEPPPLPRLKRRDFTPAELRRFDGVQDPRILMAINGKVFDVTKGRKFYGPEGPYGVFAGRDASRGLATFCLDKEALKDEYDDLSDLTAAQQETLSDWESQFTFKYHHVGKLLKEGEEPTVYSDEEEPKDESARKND

[15] = target: T1, 80S Ribosome (Homo sapiens); experiment: Binding affinity to RPS17 in human NCI-H358 cells at 1 uM by mass spectrometry based pull down assay; format: cell-based
[16] = target: Reticulon-4 (Homo sapiens) (UniProt Q9NQC3); experiment: Binding affinity to RTN4 in human NCI-H358 cells at 1 uM by mass spectrometry based pull down assay; format: cell-based
Reticulon-4 (Homo sapiens), sequence (Q9NQC3 whole entry): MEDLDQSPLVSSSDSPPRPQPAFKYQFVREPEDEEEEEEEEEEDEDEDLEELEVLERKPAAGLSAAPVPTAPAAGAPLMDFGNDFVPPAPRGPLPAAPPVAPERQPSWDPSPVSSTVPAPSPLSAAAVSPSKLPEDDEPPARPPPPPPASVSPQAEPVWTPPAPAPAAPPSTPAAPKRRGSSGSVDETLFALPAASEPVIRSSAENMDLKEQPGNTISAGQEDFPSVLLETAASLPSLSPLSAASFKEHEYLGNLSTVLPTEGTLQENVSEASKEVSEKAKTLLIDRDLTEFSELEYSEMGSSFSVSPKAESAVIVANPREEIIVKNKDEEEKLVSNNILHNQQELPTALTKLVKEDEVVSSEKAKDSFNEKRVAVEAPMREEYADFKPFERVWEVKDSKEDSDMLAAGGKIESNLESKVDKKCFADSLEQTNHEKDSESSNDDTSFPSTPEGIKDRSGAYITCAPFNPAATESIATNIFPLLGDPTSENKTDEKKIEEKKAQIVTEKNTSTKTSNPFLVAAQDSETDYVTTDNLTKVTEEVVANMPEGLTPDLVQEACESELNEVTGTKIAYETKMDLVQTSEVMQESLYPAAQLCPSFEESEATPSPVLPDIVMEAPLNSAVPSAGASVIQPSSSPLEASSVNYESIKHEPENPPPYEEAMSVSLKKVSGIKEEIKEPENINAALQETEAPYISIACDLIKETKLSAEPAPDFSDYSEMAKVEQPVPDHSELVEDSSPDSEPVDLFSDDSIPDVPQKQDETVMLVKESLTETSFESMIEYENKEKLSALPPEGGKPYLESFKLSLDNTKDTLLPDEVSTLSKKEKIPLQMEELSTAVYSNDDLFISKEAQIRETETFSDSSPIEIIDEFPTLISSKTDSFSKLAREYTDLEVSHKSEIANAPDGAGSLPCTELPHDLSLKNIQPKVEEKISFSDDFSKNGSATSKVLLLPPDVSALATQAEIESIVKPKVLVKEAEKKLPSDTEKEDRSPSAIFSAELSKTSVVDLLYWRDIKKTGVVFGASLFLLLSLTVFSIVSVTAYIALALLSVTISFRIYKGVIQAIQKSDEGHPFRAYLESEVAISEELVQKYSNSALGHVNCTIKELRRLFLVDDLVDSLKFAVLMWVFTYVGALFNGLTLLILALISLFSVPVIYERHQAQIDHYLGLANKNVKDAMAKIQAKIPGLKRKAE

[17] = target: Dual specificity mitogen-activated protein kinase kinase 2 (Homo sapiens) (UniProt P36507); experiment: Binding affinity to MAP2K2 in human NCI-H358 cells at 1 uM by mass spectrometry based pull down assay; format: cell-based
Dual specificity mitogen-activated protein kinase kinase 2 (Homo sapiens), sequence (P36507 whole entry, the tested form may be a part): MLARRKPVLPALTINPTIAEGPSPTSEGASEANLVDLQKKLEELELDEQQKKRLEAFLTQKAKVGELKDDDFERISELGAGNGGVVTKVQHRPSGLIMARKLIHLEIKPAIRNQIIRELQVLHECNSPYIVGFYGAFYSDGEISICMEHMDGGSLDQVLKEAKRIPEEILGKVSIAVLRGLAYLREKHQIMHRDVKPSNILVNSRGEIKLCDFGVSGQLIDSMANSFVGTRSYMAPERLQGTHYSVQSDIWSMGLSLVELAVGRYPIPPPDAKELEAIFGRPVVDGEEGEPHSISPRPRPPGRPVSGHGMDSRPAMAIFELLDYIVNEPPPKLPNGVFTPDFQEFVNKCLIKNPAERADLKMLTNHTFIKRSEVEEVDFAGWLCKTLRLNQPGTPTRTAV

[18] = target: Kinesin-like protein KIF15 (Homo sapiens) (UniProt Q9NS87); experiment: Binding affinity to KIF15 in human NCI-H358 cells at 1 uM by mass spectrometry based pull down assay; format: cell-based
[19] = target: Bifunctional phosphoribosylaminoimidazole carboxylase/phosphoribosylaminoimidazole succinocarboxamide synthetase (Homo sapiens) (UniProt P22234); experiment: Binding affinity to PAICS in human NCI-H358 cells at 1 uM by mass spectrometry based pull down assay; format: cell-based
[20] = target: Dual specificity mitogen-activated protein kinase kinase 2 (Homo sapiens) (UniProt P36507); experiment: Inhibition of full length human MEK2 (1 to 400 residues) expressed in mammalian expression system assessed as enzyme activity at 10 uM by KINOMEScan assay relative to control; design: scale not given: the % may be the effect or the level left
Procedure, shortened: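 In vitro ATP-site competition binding assay (KinomeScan) across a panel of 456 kinases. Compound was tested at 1 and 10 μM. The read-out is the binding inhibition score relative to control.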

[21] = target: Tyrosine-protein kinase receptor UFO (Homo sapiens) (UniProt P30530); experiment: Inhibition of AXL in human SKCO1 cells at 1 uM after 4 hrs using biotin labeled NCMLNENMSVCVADFGLSKK probe by mass-spectrometric analysis relative to control; format: cell-based
Tyrosine-protein kinase receptor UFO (Homo sapiens), sequence (P30530 whole entry): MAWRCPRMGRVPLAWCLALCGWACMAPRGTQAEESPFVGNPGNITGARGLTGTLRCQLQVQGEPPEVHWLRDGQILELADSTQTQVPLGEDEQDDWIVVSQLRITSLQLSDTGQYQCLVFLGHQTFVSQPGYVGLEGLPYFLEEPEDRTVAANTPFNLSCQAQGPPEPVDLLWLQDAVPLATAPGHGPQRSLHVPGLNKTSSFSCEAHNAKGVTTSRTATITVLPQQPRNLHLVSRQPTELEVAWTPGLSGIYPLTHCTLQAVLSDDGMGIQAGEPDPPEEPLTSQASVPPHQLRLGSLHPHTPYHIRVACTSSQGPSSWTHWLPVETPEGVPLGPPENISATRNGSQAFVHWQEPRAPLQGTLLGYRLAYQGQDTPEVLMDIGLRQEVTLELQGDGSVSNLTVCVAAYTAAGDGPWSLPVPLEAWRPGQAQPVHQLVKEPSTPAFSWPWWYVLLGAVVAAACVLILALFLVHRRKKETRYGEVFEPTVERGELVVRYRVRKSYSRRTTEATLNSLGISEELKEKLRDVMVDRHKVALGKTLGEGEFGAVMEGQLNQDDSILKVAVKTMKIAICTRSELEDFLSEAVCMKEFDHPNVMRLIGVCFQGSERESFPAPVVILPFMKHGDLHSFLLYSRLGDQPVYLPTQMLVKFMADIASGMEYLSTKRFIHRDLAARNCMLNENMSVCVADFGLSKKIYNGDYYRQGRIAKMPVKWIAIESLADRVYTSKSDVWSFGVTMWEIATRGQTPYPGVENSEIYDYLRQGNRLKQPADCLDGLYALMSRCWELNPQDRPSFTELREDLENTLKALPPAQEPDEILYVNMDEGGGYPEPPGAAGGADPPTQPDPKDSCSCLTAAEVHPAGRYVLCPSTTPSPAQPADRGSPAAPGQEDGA

[22] = target: Peripheral plasma membrane protein CASK (Homo sapiens) (UniProt O14936); experiment: Inhibition of CASK in human SKCO1 cells at 1 uM after 4 hrs using biotin labeled ETGQQFAVKIVDVAK probe by mass-spectrometric analysis relative to control; format: cell-based

Acyl-coenzyme A thioesterase 13 (Homo sapiens), sequence (Q9NPJ3 whole entry): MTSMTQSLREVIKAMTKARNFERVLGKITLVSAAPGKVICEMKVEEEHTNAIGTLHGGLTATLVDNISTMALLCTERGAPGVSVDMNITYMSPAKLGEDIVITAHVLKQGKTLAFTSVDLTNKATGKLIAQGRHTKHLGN
Y-box-binding protein 1 (Homo sapiens), sequence (P67809 whole entry): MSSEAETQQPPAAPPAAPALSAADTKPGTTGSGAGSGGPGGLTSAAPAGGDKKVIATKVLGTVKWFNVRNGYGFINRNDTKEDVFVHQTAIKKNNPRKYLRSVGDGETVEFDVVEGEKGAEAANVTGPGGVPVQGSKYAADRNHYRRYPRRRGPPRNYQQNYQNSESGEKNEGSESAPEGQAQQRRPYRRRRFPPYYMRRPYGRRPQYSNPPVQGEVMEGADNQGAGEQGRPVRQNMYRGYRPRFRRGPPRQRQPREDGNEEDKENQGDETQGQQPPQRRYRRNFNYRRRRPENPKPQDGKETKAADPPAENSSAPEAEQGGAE

C=CC(=O)Nc1ccccc1Nc1nc(Nc2ccc(N3CCN(CCOCCOCCOCCNC(=O)CCCC[C@@H]4SC[C@@H]5NC(=O)N[C@@H]54)CC3)cc2)ncc1Cl
active: Activity [1] | Activity [2] | Activity [3] | Activity [4] | Activity [5] | Activity [6] | Activity [7] | Activity [8] | Activity [9] | Activity [10] | Activity [11] | Activity [12] | Activity [13] | Activity [14] | Activity [15] | Activity [16] | Activity [17] | Activity [18] | Activity [19]

COc1cc(O)c2c(c1)/C=C/C[C@H](O)[C@H](O)C(=O)/C=C\C[C@H](C)OC2=O
0.05%: Activity [20]

C=CC(=O)Nc1ccccc1Nc1nc(Nc2ccc(N3CCN(C)CC3)cc2)ncc1Cl
-10%: inhibition [22]
27.2%: inhibition [21]

Reference: ChEMBL document CHEMBL4118021, “Studies of TAK1-centered polypharmacology with novel covalent TAK1 inhibitors” (Bioorg Med Chem, 2017)
